Converted amounts (≈) assume the structure as drawn. The source made the active and inactive calls. The calls are words filed in the database; no cut-off is given here.
Assays:
Candida albicans [1] = assay: Antifungal activity against Candida albicans ATCC 10231 after 48 hrs by NCCLS broth microdilution method; format: functional; details: ATCC 10231, 48 h, read-out: MIC100
Method in brief: (§1)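 Yeast MIC by NCCLS M27-A3 broth microdilution in RPMI-1640 buffered to pH 7.0 with MOPS. Twofold dilutions of 250–0.98 µg/mL, final DMSO ≤1%. Inoculum 1–5 × 10³ CFU/mL. Incubated at 30 °C in a moist dark chamber. Read visually at 48 h. MIC100 is the lowest concentration with no visible growth versus drug-free control.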

Candida tropicalis [2] = assay: Antifungal activity against Candida tropicalis after 48 hrs by NCCLS broth microdilution method; format: functional; details: read-out: MIC100; method in brief: as §1
Cryptococcus neoformans [3] = assay: Antifungal activity against Cryptococcus neoformans ATCC 32264 after 48 hrs by NCCLS broth microdilution method; format: functional; details: ATCC 32264, 48 h, read-out: MIC100; method in brief: as §1
Candida tropicalis [4] = assay: Antifungal activity against Candida tropicalis by microplate reader analysis; format: functional
Cryptococcus neoformans [5] = assay: Fungicidal activity against Cryptococcus neoformans ATCC 32264 after 48 hrs by agar plate dilution method; format: functional; details: ATCC 32264, 48 h
Method in brief: (§2)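 MFC: after the microdilution MIC, material from each clear well was plated onto RPMI-1640 agar buffered with MOPS. Plates incubated at 30 °C and read after 48 h. MFC is the lowest concentration giving total inhibition of visible growth.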

Candida albicans [6] = assay: Fungicidal activity against Candida albicans ATCC 10231 at 0.98 to 250 ug/mL after 48 hrs by agar plate dilution method; format: functional, organism-based; method in brief: as §2
Candida tropicalis [7] = assay: Fungicidal activity against Candida tropicalis at 0.98 to 250 ug/mL after 48 hrs by agar plate dilution method; format: functional, organism-based; method in brief: as §2
Aspergillus flavus = assay: Antifungal activity against Aspergillus flavus ATCC 9170 at 0.98 to 250 ug/mL by NCCLS broth microdilution method; format: functional, organism-based
Method in brief: (§3)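 MIC by broth microdilution per NCCLS M27-A3/M38-A2 in RPMI-1640 buffered to pH 7.0 with MOPS. Twofold dilutions from 250–0.98 µg/mL, final DMSO ≤1%. Inoculum 1–5 × 10³ CFU/mL. Incubated in a moist dark chamber, 30 °C for Aspergillus and 28–30 °C for dermatophytes. Read visually when control growth allowed. Endpoint is the lowest concentration giving total inhibition of visible growth (MIC100).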

Aspergillus fumigatus = assay: Antifungal activity against Aspergillus fumigatus ATCC 26934 at 0.98 to 250 ug/mL by NCCLS broth microdilution method; format: functional, organism-based; method in brief: as §3
Aspergillus niger = assay: Antifungal activity against Aspergillus niger ATCC 9029 at 0.98 to 250 ug/mL by NCCLS broth microdilution method; format: functional, organism-based; method in brief: as §3
Nannizzia gypsea = assay: Antifungal activity against Microsporum gypseum CCC 115 at 0.98 to 250 ug/mL by NCCLS broth microdilution method; format: functional, organism-based; method in brief: as §3
Trichophyton rubrum = assay: Antifungal activity against Trichophyton rubrum CCC 110 at 0.98 to 250 ug/mL by NCCLS broth microdilution method; format: functional, organism-based; method in brief: as §3
[8] = test system: Trichophyton mentagrophytes; assay: Antifungal activity against Trichophyton mentagrophytes ATCC 9972 at 0.98 to 250 ug/mL by NCCLS broth microdilution method; format: functional, organism-based; method in brief: as §3
Candida albicans [9] = assay: Antifungal activity against Candida albicans ATCC 10231 assessed as growth inhibition at 250 ug/mL after 24 hrs by microplate reader analysis; format: functional; details: ATCC 10231, 24 h, read-out: GI
Method in brief: (§4)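 96-well RPMI-1640 wells with compound at final 250–0.98 µg/mL (DMSO ≤1%). Inoculum 100 µL, 1–5 × 10³ CFU/mL, 200 µL final. Each well includes growth (DMSO, no compound) and sterility controls. % inhibition = 100 − (CTW−SCW)/(GCW−SCW) × 100, run in duplicate.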

Candida tropicalis [10] = assay: Antifungal activity against Candida tropicalis assessed as growth inhibition at 250 ug/mL by microplate reader analysis; format: functional; details: read-out: GI
Cryptococcus neoformans [11] = assay: Antifungal activity against Cryptococcus neoformans ATCC 32264 assessed as growth inhibition at 250 ug/mL after 48 hrs by microplate reader analysis; format: functional; details: ATCC 32264, 48 h, read-out: GI
Method in brief: (§5)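 Microplate growth-inhibition assay in RPMI-1640, compound at final 250–0.98 µg/mL (DMSO ≤1%). Inoculum 1–5 × 10³ CFU/mL. Sterility and DMSO growth controls included. Percent inhibition is computed from blank-corrected OD relative to the growth control, tested in duplicate.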

Candida albicans [12] = assay: Antifungal activity against Candida albicans ATCC 10231 assessed as growth inhibition at 125 ug/mL after 24 hrs by microplate reader analysis; format: functional; details: ATCC 10231, 24 h, read-out: GI; method in brief: as §4
Candida tropicalis [13] = assay: Antifungal activity against Candida tropicalis assessed as growth inhibition at 125 ug/mL by microplate reader analysis; format: functional; details: read-out: GI
Cryptococcus neoformans [14] = assay: Antifungal activity against Cryptococcus neoformans ATCC 32264 assessed as growth inhibition at 125 ug/mL after 48 hrs by microplate reader analysis; format: functional; details: ATCC 32264, 48 h, read-out: GI; method in brief: as §5
Candida albicans [15] = assay: Antifungal activity against Candida albicans ATCC 10231 assessed as growth inhibition at 62.5 ug/mL after 24 hrs by microplate reader analysis; format: functional; details: ATCC 10231, 24 h, read-out: GI; method in brief: as §4
Candida tropicalis [16] = assay: Antifungal activity against Candida tropicalis assessed as growth inhibition at 62.5 ug/mL by microplate reader analysis; format: functional; details: read-out: GI
Cryptococcus neoformans [17] = assay: Antifungal activity against Cryptococcus neoformans ATCC 32264 assessed as growth inhibition at 62.5 ug/mL after 48 hrs by microplate reader analysis; format: functional; details: ATCC 32264, 48 h, read-out: GI; method in brief: as §5
Candida albicans [18] = assay: Antifungal activity against Candida albicans ATCC 10231 assessed as growth inhibition at 31.25 ug/mL after 24 hrs by microplate reader analysis; format: functional; details: ATCC 10231, 24 h, read-out: GI; method in brief: as §4
Candida tropicalis [19] = assay: Antifungal activity against Candida tropicalis assessed as growth inhibition at 31.25 ug/mL by microplate reader analysis; format: functional; details: read-out: GI
Cryptococcus neoformans [20] = assay: Antifungal activity against Cryptococcus neoformans ATCC 32264 assessed as growth inhibition at 31.25 ug/mL after 48 hrs by microplate reader analysis; format: functional; details: ATCC 32264, 48 h, read-out: GI; method in brief: as §5
Candida albicans [21] = assay: Antifungal activity against Candida albicans ATCC 10231 assessed as growth inhibition at 15.6 ug/mL after 24 hrs by microplate reader analysis; format: functional; details: ATCC 10231, 24 h, read-out: GI; method in brief: as §4
Candida tropicalis [22] = assay: Antifungal activity against Candida tropicalis assessed as growth inhibition at 15.6 ug/mL by microplate reader analysis; format: functional; details: read-out: GI
Cryptococcus neoformans [23] = assay: Antifungal activity against Cryptococcus neoformans ATCC 32264 assessed as growth inhibition at 15.6 ug/mL after 48 hrs by microplate reader analysis; format: functional; details: ATCC 32264, 48 h, read-out: GI; method in brief: as §5
Candida albicans [24] = assay: Antifungal activity against Candida albicans ATCC 10231 assessed as growth inhibition at 7.8 ug/mL after 24 hrs by microplate reader analysis; format: functional; details: ATCC 10231, 24 h, read-out: GI; method in brief: as §4
Candida tropicalis [25] = assay: Antifungal activity against Candida tropicalis assessed as growth inhibition at 7.8 ug/mL by microplate reader analysis; format: functional; details: read-out: GI
Cryptococcus neoformans [26] = assay: Antifungal activity against Cryptococcus neoformans ATCC 32264 assessed as growth inhibition at 7.8 ug/mL after 48 hrs by microplate reader analysis; format: functional; details: ATCC 32264, 48 h, read-out: GI; method in brief: as §5
Candida albicans [27] = assay: Antifungal activity against Candida albicans ATCC 10231 assessed as growth inhibition at 3.9 ug/mL after 24 hrs by microplate reader analysis; format: functional; details: ATCC 10231, 24 h, read-out: GI; method in brief: as §4
Candida tropicalis [28] = assay: Antifungal activity against Candida tropicalis assessed as growth inhibition at 3.9 ug/mL by microplate reader analysis; format: functional; details: read-out: GI
Cryptococcus neoformans [29] = assay: Antifungal activity against Cryptococcus neoformans ATCC 32264 assessed as growth inhibition at 3.9 ug/mL after 48 hrs by microplate reader analysis; format: functional; details: ATCC 32264, 48 h, read-out: GI; method in brief: as §5
Candida albicans [30] = assay: Antifungal activity against Candida albicans ATCC 10231 after 24 hrs by microplate reader analysis; format: functional; details: ATCC 10231, 24 h; method in brief: as §4
[31] = Acute toxicity in bony fish assessed as mortality at 38.4 ug/mL after 96 hrs; details: actinopterygii; read-out: Activity
Method in brief: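 Guppy (Poecilia reticulata) acute static exposure: 10 fish per concentration in 2 L wide-mouthed jars holding the test solution. Compounds were added from […] to give the final concentrations. Dead fish were counted and removed every 24 h, with general condition noted; percentage mortality was scored at 96 h. Two experiments, each in triplicate.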

Cryptococcus neoformans [32] = assay: Antifungal activity against Cryptococcus neoformans ATCC 32264 after 48 hrs by microplate reader analysis; format: functional; details: ATCC 32264, 48 h; method in brief: as §5

SMILES: COc1nc(N)nc(Nc2cccc(Cl)c2)c1N=O
- MIC (Candida albicans [1]): 125 µg/mL (≈ 447 µM)
- MIC (Candida tropicalis [2]): 125 µg/mL (≈ 447 µM)
- MIC (Cryptococcus neoformans [3]): 125 µg/mL (≈ 447 µM)
- MIC50 (Candida tropicalis [4]): 3.9 µg/mL (≈ 13.9 µM)
- MFC (Cryptococcus neoformans [5]): 250 µg/mL (≈ 894 µM)
- Activity (Candida albicans [6]): inactive
- Activity (Candida tropicalis [7]): inactive
- Activity (Aspergillus flavus): inactive
- Activity (Aspergillus fumigatus): inactive
- Activity (Aspergillus niger): inactive
- Activity (Nannizzia gypsea): inactive
- Activity (Trichophyton rubrum): inactive
- Activity [8]: inactive
- inhibition of growth at 250 µg/mL (Candida albicans [9]): 100%
- inhibition of growth at 250 µg/mL (Candida tropicalis [10]): 100%
- inhibition of growth at 250 µg/mL (Cryptococcus neoformans [11]): 100%
- inhibition of growth at 125 µg/mL (Candida albicans [12]): 100%
- inhibition of growth at 125 µg/mL (Candida tropicalis [13]): 100%
- inhibition of growth at 125 µg/mL (Cryptococcus neoformans [14]): 100%
- inhibition of growth at 62.5 µg/mL (Candida albicans [15]): 92.7%
- inhibition of growth at 62.5 µg/mL (Candida tropicalis [16]): 87.9%
- inhibition of growth at 62.5 µg/mL (Cryptococcus neoformans [17]): 83.7%
- inhibition of growth at 31.25 µg/mL (Candida albicans [18]): 91.8%
- inhibition of growth at 31.25 µg/mL (Candida tropicalis [19]): 85.2%
- inhibition of growth at 31.25 µg/mL (Cryptococcus neoformans [20]): 81.3%
- inhibition of growth at 15.6 µg/mL (Candida albicans [21]): 86.3%
- inhibition of growth at 15.6 µg/mL (Candida tropicalis [22]): 75.2%
- inhibition of growth at 15.6 µg/mL (Cryptococcus neoformans [23]): 80.6%
- inhibition of growth at 7.8 µg/mL (Candida albicans [24]): 80.3%
- inhibition of growth at 7.8 µg/mL (Candida tropicalis [25]): 64.5%
- inhibition of growth at 7.8 µg/mL (Cryptococcus neoformans [26]): 74.9%
- inhibition of growth at 3.9 µg/mL (Candida albicans [27]): 53.3%
- inhibition of growth at 3.9 µg/mL (Candida tropicalis [28]): 48.8%
- inhibition of growth at 3.9 µg/mL (Cryptococcus neoformans [29]): 53.2%
- MIC50 (Candida albicans [30]): 3.9 µg/mL (≈ 13.9 µM)
- mortality at 96 h, 38.4 ug/mL [31]: 0%
- MIC50 (Cryptococcus neoformans [32]): 3.9 µg/mL (≈ 13.9 µM)
